Assays:
[1] = test system: Mus musculus; assay: Antagonistic activity against amphetamine-induced Hypermobility in mice, by administering perorally at a dose of 10 mg/kg; type: functional; settings: route oral
Procedure, shortened: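 Male mice in groups of five, fasted overnight, given oral drug in arabic gum suspension (10 mL/kg) 1 or 5 h ahead. Amphetamine 4 mg/kg ip given 30 min after drug. Ten minutes later locomotion is recorded for 15 min in a photocell actophotometer. ED50 is 50% reduction versus control hypermotility, by probit analysis. Parenthetical entries give the maximal dose and percent activity.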

[2] = test system: Rattus norvegicus; assay: Antagonistic activity against apomorphine-induced stereotypy in rats, by administering perorally at a dose of 20 mg/kg; type: functional; settings: route oral
Procedure, shortened: (§1)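 Male rats fasted overnight and given oral doses in arabic gum suspension (10 mL/kg) 1 h, or 1 and 5 h, before challenge. Apomorphine 3 mg/kg iv, with stereotypy observed 20 min later. ED50 is the dose inhibiting stereotypy in 50% of rats, per Janssen's method. Parenthetical entries give the maximal dose and percent activity.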

[3] = test system: Rattus norvegicus; assay: Activity to evoke catalepsy in rats, by administering perorally at a dose of 20 mg/kg; type: functional; settings: route oral, read-out: Inhibition
Procedure, shortened: (§2)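 Rats fasted overnight and given oral doses in arabic gum suspension (10 mL/kg), 1 h before screening or 1 and 5 h before profile testing. Forelegs placed on a horizontal bar 7 cm high, three times at 5-min intervals. Immobility of at least 15 s counts as catalepsy. ED50 is the dose giving catalepsy in 50% of rats, by probit analysis. Parenthetical entries give the maximal dose and percent activity.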

[4] = test system: Mus musculus; assay: Inhibition of spontaneous motor activity in mice, by administering perorally at a dose of 10 mg/kg; type: functional; settings: route oral
Procedure, shortened: (§3)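 Mice in groups of five were dosed orally with gum arabic suspensions at 10 mL/kg after an overnight fast, with a vehicle control group. Locomotion was counted for 10 min in a photocell activity cage, in at least two groups per dose. ED50, by probit analysis, is the dose giving 50% inhibition against controls.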

[5] = Lethal dose in mice (LD50) following i.p. dosing; type: toxicity, organism-based; settings: mouse, in vivo, ip
Procedure, shortened: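 Acute toxicity tested in mice by the intraperitoneal route. LD50 is the dose killing 50% of treated mice, computed by Finney probit analysis; values are approximate.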

[6] = test system: Rattus norvegicus; assay: Activity to evoke catalepsy in rats, by administering perorally at a dose of 40 mg/kg; type: functional; settings: route oral; procedure, shortened: as §2
[7] = test system: Mus musculus; assay: Inhibition of spontaneous motor activity in mice, by administering perorally at a dose of 40 mg/kg; type: functional; settings: route oral
Procedure, shortened: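 Mice fasted overnight, then dosed orally with compound (weighed as base) suspended in arabic gum, 10 mL/kg, with vehicle controls; 1 h pretreatment for screening tests, 1 or 5 h for others. Groups of five; locomotor activity counted 10 min in photocell activity cage, at least two groups per dose. ED50 = dose giving 50% inhibition versus controls, by probit analysis.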

[8] = test system: Mus musculus; assay: Inhibition of amphetamine-induced hypermobility in mice following p.o. administration.; type: functional; settings: po
Procedure, shortened: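 Compounds were given orally to male mice (gum arabic suspension, 10 mL/kg, fasted) in groups of five. Amphetamine 4 mg/kg ip followed 30 min later. After another 10 min, motility was recorded for 15 min with a photocell actophotometer. ED50, by probit analysis, is the dose giving 50% reduction against controls.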

[9] = test system: Rattus norvegicus; assay: Antagonistic activity against apomorphine-induced stereotypy in rats, by administering perorally at a dose of 40 mg/kg; type: functional; settings: route oral; procedure, shortened: as §1
[10] = test system: Rattus norvegicus; assay: Activity to evoke catalepsy in rats, by administering perorally at a dose 150 mg/kg; type: functional; settings: route oral; procedure, shortened: as §2
[11] = test system: Mus musculus; assay: Inhibition of spontaneous motor activity in mice, by administering perorally; type: functional; settings: po; procedure, shortened: as §3
[12] = test system: Rattus norvegicus; assay: Antagonistic activity against apomorphine-induced stereotypy in rats, by administering perorally; type: functional; settings: po; procedure, shortened: as §1
[13] = test system: Rattus norvegicus; assay: Antagonistic activity against apomorphine-induced stereotypy in rats, by administering perorally at a dose of 400 mg/kg; type: functional; settings: route oral; procedure, shortened: as §1
[14] = test system: Rattus norvegicus; assay: Activity to evoke catalepsy in rats, by administering perorally at a dose of 150 mg/kg; type: functional; settings: route oral; procedure, shortened: as §2

For `Oc1nc(-c2ccc(-c3ccccc3)cc2)c(CCN2CCN(c3ccccc3)CC2)o1`, the inhibition in vivo at 10 mg/kg [1] was 33%, the inhibition in vivo at 20 mg/kg [2] was 0% and the percent of rats showing catalepsy at 20 mg/kg [3] was 0%. For the same compound, the inhibition in vivo at 10 mg/kg [4] was 32% and the LD50 [5] was 750 mg/kg.

In the case of `Oc1nc(-c2ccc(F)cc2)c(CCN2CCN(c3ccc(Cl)cc3Cl)CC2)o1`, the inhibition in vivo at 40 mg/kg [6] is reported as 0%, the inhibition in vivo at 40 mg/kg [7] is reported as 45% and the ED50 [8] is reported as 23.9 mg/kg. It also gave an inhibition in vivo at 40 mg/kg [9] of 0% and an LD50 [5] of 1000 mg/kg.

Compound `CCn1c(-c2ccc(F)cc2)c(CCN2CCN(c3ccccc3)CC2)oc1=O` has an inhibition in vivo at 150 mg/kg [10] of 0%, an ED50 [11] of 15.4 mg/kg and an ED50 [12] of 75 mg/kg. The ED50 [8] was 17 mg/kg and the LD50 [5] was 750 mg/kg.

With `Oc1nc(-c2ccc(Cl)cc2)c(CCN2CCN(c3ccccc3)CC2)o1` the inhibition in vivo at 400 mg/kg [13] was 0%, the inhibition in vivo at 150 mg/kg [14] was 0% and the ED50 [11] was 3 mg/kg. The ED50 [8] was 4.7 mg/kg and the LD50 [5] was over 1000 mg/kg.

— ChEMBL document CHEMBL1124344, “5-Piperazinylalkyl-2(3H)-oxazolones with neuroleptic activity” (J Med Chem, 1989)
